In ChEMBL document CHEMBL1909537, “1-Aryl-5-(1H-pyrrol-1-yl)-1H-pyrazole-3-carboxamide: an effective scaffold for the design of either CB1 or CB2 receptor ligands” (Eur J Med Chem, 2011):
Active and inactive are the calls of the source. No cut-off for these calls is given here.

Experiments:
[1] = species on record: Homo sapiens; assay: Selectivity index, ratio of Ki for recombinant human CB1 receptor to Ki for recombinant human CB2 receptor
Method in brief: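 Index computed as Ki(CB1)/Ki(CB2). Each Ki comes from [3H]-CP-55,940 displacement on transfected HEK membranes (0.14 nM radioligand for CB1, 0.084 nM for CB2) via Cheng-Prusoff.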

[2] = biological target: Cannabinoid receptor 1 (Homo sapiens, UniProt P21554); assay: Displacement of [3H]CP-55,940 from recombinant human CB1 receptor expressed in HEK cells; type: cell-based, HEK293
Method in brief: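 Competition binding on membranes of HEK cells transfected with human CB1, using [3H]-CP-55,940 at 0.14 nM (radioligand Kd 0.18 nM). Displacement curves give IC50, converted to Ki by the Cheng-Prusoff equation. Reference ligands run in parallel.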

[3] = species on record: Homo sapiens; assay: Selectivity index, ratio of Ki for recombinant human CB2 receptor to Ki for recombinant human CB1 receptor
Method in brief: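 Index computed as Ki(CB2)/Ki(CB1). Each Ki comes from [3H]-CP-55,940 displacement on transfected HEK membranes (0.14 nM radioligand for CB1, 0.084 nM for CB2) via Cheng-Prusoff.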

[4] = biological target: Cannabinoid receptor 2 (Homo sapiens, UniProt P34972); assay: Displacement of [3H]CP-55,940 from recombinant human CB2 receptor expressed in HEK cells; type: cell-based, HEK293
Method in brief: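 Competition binding on membranes of HEK cells transfected with human CB2, using [3H]-CP-55,940 at 0.084 nM (radioligand Kd 0.31 nM). Displacement curves give IC50, converted to Ki by the Cheng-Prusoff equation. Reference ligands run in parallel.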

[5] = system: Rattus norvegicus; assay: Reduction in food intake in Wistar rat at 2 mg/kg, ip administered 30 mins before lights off measured 6 hrs after lights off relative to vehicle-treated control; type: functional, organism-based; parameters: dose 2 mg/kg
Method in brief: (§1)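 Wistar rats had free access to 1% w/v sucrose solution, water and regular chow. On test day they were split into groups of n = 15, matched on body weight and on sucrose and food intake over the prior 3 days. Drug was suspended in saline with 0.05% v/v Tween 80 and given ip at 0, 1 or 2 mg/kg (3 mL/kg), 30 min before lights off. Data were analysed by ANOVA with Newman-Keuls test.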

[6] = system: Rattus norvegicus; assay: Reduction in water intake in Wistar rat at 2 mg/kg, ip administered 30 mins before lights off measured 6 hrs after lights off relative to vehicle-treated control; type: functional, organism-based; parameters: dose 2 mg/kg; method in brief: as §1
[7] = system: Rattus norvegicus; assay: Reduction in sucrose intake in Wistar rat at 2 mg/kg, ip administered 30 mins before lights off measured 6 hrs after lights off relative to vehicle-treated control; type: functional; parameters: scale not given: the % may be the effect or the level left; details: route intraperitoneal; method in brief: as §1

Cannabinoid receptor 2, sequence (P34972 whole entry): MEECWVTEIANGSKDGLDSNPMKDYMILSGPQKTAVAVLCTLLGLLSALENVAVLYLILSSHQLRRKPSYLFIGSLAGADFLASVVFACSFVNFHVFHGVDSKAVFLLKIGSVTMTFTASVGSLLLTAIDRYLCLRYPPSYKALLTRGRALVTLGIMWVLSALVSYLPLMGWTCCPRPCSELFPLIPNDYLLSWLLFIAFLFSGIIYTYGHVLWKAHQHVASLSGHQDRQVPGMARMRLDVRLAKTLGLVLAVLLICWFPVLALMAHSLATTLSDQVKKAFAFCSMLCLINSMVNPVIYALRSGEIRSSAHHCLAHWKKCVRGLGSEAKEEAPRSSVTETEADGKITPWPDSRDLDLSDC
Cannabinoid receptor 1, sequence (P21554 whole entry): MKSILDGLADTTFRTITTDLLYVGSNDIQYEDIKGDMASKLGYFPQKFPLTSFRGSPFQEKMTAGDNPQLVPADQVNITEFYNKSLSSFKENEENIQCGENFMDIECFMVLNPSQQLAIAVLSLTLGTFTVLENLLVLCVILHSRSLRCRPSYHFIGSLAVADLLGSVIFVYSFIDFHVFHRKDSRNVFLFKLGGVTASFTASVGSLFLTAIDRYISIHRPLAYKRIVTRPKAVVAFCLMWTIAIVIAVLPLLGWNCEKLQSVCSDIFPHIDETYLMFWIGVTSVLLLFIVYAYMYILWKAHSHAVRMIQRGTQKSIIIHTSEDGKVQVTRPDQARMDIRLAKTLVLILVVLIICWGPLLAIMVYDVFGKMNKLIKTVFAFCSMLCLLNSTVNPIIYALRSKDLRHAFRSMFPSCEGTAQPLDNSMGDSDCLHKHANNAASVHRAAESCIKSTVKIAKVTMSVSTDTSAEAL

| Structure (SMILES) | Ratio Ki [1] | Ki [2] [µM] | Ratio Ki [3] | Ki [4] [µM] | Activity [5] | Activity [6] | Activity [7] [%] |
| --- | --- | --- | --- | --- | --- | --- | --- |
| Cc1c(C(=O)NCc2ccc(Cl)c(Cl)c2)nn(-c2ccc(Cl)cc2Cl)c1-n1cccc1Cl | 0.26 | 0.0252 | 3.9 | 0.0985 | – | – | – |
| Cc1c(C(=O)NCc2ccc(Cl)c(Cl)c2)nn(-c2ccc(Cl)cc2Cl)c1-n1cc2c(c1)CCCC2 | 0.63 | 0.0459 | 1.6 | 0.0729 | – | – | – |
| Cc1c(C(=O)NC2CCCCC2)nn(-c2ccc(Cl)c(Cl)c2)c1-n1c(Cl)ccc1Cl | 4.31 | 0.0056 | 0.23 | 0.0013 | – | – | – |
| Cc1c(C(=O)NC2CCCCC2)nn(-c2ccc(Cl)cc2Cl)c1-n1cccc1Cl | 0.4 | 0.0077 | 2.4 | 0.0183 | – | – | – |
| Cc1c(C(=O)NC2CCCCC2)nn(-c2ccc(Cl)c(Cl)c2)c1-n1cccc1Cl | 9.56 | 0.0086 | 0.11 | 0.0009 | – | – | – |
| CCc1c(C(=O)NC2CCCCC2)nn(-c2ccc(Cl)cc2Cl)c1-n1c(C)ccc1C | 0.009 | 0.0067 | 112 | 0.754 | – | – | – |
| Cc1c(C(=O)NC2CCCCC2)nn(-c2ccc(Cl)cc2Cl)c1-n1cc2c(c1)CCCC2 | 0.006 | 0.0023 | 164 | 0.376 | inactive | inactive | 25 |
| CCc1c(C(=O)NCc2ccc(Cl)c(Cl)c2)nn(-c2ccc(Cl)c(Cl)c2)c1-n1cccc1 | 15.3 | 0.454 | 0.065 | 0.0296 | – | – | – |
| CCc1c(C(=O)NC2CCCCC2)nn(-c2ccc(Cl)cc2Cl)c1-n1cccc1 | 0.19 | 0.003 | 5.3 | 0.0158 | – | – | – |
| CCc1ccc(CC)n1-c1c(C)c(C(=O)NCc2ccc(Cl)c(Cl)c2)nn1-c1ccc(Cl)c(Cl)c1 | – | > 10 | – | > 10 | – | – | – |
| Cc1c(C(=O)NCc2ccc(Cl)c(Cl)c2)nn(-c2ccc(Cl)c(Cl)c2)c1-n1c(Cl)ccc1Cl | 0.34 | 0.0556 | 2.9 | 0.162 | – | – | – |
| CCc1c(C(=O)NC2CCCCC2)nn(-c2ccc(Cl)c(Cl)c2)c1-n1c(C)ccc1C | 28.2 | 0.048 | 0.035 | 0.0017 | – | – | – |
| CCc1ccc(CC)n1-c1c(C)c(C(=O)NC2CCCCC2)nn1-c1ccc(Cl)c(Cl)c1 | 0.33 | 0.136 | 3 | 0.41 | – | – | – |
| Cc1c(C(=O)NC2CCCCC2)nn(-c2ccc(Cl)cc2Cl)c1-n1c(Cl)ccc1Cl | 0.49 | 0.0094 | 2 | 0.0191 | – | – | – |
| CCc1c(C(=O)NCc2ccc(Cl)c(Cl)c2)nn(-c2ccc(Cl)cc2Cl)c1-n1cccc1 | 0.11 | 0.0487 | 9.3 | 0.455 | – | – | – |
| Cc1c(C(=O)NCc2ccc(Cl)c(Cl)c2)nn(-c2ccc(Cl)c(Cl)c2)c1-n1cccc1Cl | 1.38 | 0.0741 | 0.73 | 0.0539 | – | – | – |
| CCc1c(C(=O)NCc2ccc(Cl)c(Cl)c2)nn(-c2ccc(Cl)cc2Cl)c1-n1c(C)ccc1C | 0.94 | 0.0561 | 1.06 | 0.0531 | – | – | – |
| Cc1c(C(=O)NCc2ccc(Cl)c(Cl)c2)nn(-c2ccc(Cl)cc2Cl)c1-n1c(Cl)ccc1Cl | 0.49 | 0.0661 | 2 | 0.135 | – | – | – |
| CCc1c(C(=O)NC2CCCCC2)nn(-c2ccc(Cl)c(Cl)c2)c1-n1cccc1 | 30 | 0.0153 | 0.033 | 0.00051 | – | – | – |
| CCc1c(C(=O)NCc2ccc(Cl)c(Cl)c2)nn(-c2ccc(Cl)c(Cl)c2)c1-n1c(C)ccc1C | 8.49 | 0.966 | 0.118 | 0.114 | – | – | – |
